Measured values as given in ChEMBL document CHEMBL3813698, “Hydrophobic substituents increase the potency of salacinol, a potent α-glucosidase inhibitor from Ayurvedic traditional medicine 'Salacia'” (Bioorg Med Chem, 2016).
pIC50: −log10 of the molar value.

Assays:
[1] = target: T1, Sucrase-isomaltase, intestinal (Rattus norvegicus, UniProt P23739); assay: Inhibition of rat small intestinal sucrase using sucrose as substrate incubated for 30 mins by glucose-oxidase method
Summary of the method: (§1)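 Rat small-intestinal α-glucosidases in 0.1 M maleate buffer (pH 6.0). Test sample dissolved in DMSO, diluted with maleate buffer (10% DMSO in sample solution; 2.5% final). Substrate solution concentrations were maltose 74 mM (maltase), sucrose 74 mM (sucrase) and isomaltose 7.4 mM (isomaltase). Substrate, sample and enzyme were mixed at 37 °C for 30 min, stopped by 2 min boiling, and glucose read by glucose oxidase.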

[2] = Inhibition of rat small intestinal maltase using maltose as substrate incubated for 30 mins by glucose-oxidase method; summary of the method: as §1
Maltase-glucoamylase = Maltase-glucoamylase (Homo sapiens, UniProt O43451); assay: Inhibition of human small intestine microsomal maltase using maltose as substrate incubated for 30 mins by glucose-oxidase method
Sequence of Maltase-glucoamylase (O43451 whole entry): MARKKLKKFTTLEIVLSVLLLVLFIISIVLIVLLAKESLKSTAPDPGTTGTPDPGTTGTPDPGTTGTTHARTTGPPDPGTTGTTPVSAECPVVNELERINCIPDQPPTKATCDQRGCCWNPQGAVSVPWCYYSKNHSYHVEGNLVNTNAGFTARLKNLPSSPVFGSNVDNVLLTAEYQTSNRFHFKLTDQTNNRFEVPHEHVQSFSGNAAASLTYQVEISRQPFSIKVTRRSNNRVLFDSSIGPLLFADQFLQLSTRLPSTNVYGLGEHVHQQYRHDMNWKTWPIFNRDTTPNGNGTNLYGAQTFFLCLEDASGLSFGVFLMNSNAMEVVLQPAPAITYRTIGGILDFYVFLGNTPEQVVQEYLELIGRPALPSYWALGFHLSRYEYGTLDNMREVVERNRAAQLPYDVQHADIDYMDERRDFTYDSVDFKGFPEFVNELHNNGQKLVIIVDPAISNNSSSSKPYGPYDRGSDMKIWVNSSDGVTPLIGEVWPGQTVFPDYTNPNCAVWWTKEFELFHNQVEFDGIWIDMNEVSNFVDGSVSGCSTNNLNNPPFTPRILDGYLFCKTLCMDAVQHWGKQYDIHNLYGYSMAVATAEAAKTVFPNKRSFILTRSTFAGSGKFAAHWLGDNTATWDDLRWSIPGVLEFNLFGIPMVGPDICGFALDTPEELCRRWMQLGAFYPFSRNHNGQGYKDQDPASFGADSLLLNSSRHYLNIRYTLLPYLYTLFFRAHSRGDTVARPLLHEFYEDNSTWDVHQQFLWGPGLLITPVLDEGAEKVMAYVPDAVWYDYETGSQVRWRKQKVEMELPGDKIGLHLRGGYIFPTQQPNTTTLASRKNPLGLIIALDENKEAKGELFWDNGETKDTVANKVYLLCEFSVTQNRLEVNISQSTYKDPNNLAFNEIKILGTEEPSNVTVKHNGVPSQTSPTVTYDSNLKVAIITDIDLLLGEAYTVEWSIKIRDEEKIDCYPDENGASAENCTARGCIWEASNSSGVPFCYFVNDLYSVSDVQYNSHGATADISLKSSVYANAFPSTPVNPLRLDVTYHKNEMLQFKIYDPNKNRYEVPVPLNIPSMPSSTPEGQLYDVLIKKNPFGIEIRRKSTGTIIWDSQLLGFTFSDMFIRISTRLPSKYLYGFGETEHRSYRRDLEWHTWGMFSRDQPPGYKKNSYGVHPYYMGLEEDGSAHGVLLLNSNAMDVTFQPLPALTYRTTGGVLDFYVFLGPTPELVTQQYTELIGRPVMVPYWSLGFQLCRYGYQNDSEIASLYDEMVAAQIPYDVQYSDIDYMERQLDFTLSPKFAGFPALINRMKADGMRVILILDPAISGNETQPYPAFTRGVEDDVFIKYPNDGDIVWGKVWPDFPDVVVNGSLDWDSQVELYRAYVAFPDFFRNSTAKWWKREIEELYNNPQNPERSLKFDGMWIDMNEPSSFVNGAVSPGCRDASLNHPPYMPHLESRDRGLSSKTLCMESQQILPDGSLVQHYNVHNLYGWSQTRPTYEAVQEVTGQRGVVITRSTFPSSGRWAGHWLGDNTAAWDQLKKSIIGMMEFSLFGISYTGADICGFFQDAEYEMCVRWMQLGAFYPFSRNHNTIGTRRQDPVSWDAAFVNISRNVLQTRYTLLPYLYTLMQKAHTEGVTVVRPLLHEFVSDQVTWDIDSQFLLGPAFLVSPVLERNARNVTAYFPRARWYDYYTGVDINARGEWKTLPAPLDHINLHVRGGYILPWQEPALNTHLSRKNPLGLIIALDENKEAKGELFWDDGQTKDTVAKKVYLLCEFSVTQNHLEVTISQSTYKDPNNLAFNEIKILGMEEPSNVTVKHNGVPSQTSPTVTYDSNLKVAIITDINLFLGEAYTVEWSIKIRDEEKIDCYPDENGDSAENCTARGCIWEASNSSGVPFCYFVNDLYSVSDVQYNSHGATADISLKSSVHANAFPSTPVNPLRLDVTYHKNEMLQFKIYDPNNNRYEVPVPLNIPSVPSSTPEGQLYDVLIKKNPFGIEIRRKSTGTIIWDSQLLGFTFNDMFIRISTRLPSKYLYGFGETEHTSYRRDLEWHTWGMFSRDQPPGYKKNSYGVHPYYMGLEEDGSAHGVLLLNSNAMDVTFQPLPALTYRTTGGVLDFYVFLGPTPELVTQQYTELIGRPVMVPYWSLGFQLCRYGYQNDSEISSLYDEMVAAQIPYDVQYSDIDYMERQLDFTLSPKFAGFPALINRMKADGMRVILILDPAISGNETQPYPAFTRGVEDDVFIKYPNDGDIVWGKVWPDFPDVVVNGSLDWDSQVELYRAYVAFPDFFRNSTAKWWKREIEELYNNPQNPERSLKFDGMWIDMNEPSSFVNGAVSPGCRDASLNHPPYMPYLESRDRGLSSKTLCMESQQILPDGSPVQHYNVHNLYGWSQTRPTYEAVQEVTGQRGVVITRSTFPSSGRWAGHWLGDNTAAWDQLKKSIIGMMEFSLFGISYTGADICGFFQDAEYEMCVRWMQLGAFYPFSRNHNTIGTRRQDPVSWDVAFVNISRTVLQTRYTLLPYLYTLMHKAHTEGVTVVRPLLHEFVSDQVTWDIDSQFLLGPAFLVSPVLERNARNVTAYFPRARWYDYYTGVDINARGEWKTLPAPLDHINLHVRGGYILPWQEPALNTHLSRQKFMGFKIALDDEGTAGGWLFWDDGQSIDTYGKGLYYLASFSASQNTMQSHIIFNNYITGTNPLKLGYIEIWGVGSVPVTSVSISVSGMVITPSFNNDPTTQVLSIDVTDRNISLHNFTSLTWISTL
Summary of the method: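 Enzyme was human small-intestinal microsome in 0.1 M maleate buffer (pH 6.0), with maltose as substrate. Test sample was dissolved in DMSO and diluted in maleate buffer. Sample, substrate and enzyme were incubated at 37 °C for 30 min, stopped by boiling for 2 min, and glucose measured by the glucose-oxidase method.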

[3] = target: T1, Sucrase-isomaltase, intestinal; assay: Inhibition of rat small intestinal isomaltase using isomaltose as substrate incubated for 30 mins by glucose-oxidase method; summary of the method: as §1

T1 sequence (P23739 1-1013 limits assumed): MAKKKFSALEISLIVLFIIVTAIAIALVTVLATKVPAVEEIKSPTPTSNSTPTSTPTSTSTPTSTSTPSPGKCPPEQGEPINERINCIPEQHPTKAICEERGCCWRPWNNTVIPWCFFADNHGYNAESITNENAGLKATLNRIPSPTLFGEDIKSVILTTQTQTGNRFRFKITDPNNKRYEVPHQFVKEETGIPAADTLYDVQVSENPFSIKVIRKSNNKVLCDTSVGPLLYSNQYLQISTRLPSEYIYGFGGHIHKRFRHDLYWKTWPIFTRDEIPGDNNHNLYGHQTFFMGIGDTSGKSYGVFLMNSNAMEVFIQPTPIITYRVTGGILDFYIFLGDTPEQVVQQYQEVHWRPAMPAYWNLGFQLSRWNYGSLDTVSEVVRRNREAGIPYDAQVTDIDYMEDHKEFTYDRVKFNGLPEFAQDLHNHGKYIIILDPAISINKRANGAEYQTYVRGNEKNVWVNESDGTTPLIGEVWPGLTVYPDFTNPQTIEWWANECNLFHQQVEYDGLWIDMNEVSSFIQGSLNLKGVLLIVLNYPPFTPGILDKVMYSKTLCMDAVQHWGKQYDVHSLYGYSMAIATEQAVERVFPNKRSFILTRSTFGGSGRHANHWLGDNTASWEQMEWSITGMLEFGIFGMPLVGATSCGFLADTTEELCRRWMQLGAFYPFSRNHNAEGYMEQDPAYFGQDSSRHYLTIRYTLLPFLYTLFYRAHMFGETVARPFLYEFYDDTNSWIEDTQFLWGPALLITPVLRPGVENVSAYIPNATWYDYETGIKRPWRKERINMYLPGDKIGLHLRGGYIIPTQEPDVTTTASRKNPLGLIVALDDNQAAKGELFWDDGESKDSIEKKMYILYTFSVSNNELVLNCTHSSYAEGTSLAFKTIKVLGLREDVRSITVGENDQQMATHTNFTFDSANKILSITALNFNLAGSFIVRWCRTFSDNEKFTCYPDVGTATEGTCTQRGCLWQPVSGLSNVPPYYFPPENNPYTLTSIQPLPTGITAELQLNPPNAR
T1 sequence (P23739 1014-1841 limits assumed): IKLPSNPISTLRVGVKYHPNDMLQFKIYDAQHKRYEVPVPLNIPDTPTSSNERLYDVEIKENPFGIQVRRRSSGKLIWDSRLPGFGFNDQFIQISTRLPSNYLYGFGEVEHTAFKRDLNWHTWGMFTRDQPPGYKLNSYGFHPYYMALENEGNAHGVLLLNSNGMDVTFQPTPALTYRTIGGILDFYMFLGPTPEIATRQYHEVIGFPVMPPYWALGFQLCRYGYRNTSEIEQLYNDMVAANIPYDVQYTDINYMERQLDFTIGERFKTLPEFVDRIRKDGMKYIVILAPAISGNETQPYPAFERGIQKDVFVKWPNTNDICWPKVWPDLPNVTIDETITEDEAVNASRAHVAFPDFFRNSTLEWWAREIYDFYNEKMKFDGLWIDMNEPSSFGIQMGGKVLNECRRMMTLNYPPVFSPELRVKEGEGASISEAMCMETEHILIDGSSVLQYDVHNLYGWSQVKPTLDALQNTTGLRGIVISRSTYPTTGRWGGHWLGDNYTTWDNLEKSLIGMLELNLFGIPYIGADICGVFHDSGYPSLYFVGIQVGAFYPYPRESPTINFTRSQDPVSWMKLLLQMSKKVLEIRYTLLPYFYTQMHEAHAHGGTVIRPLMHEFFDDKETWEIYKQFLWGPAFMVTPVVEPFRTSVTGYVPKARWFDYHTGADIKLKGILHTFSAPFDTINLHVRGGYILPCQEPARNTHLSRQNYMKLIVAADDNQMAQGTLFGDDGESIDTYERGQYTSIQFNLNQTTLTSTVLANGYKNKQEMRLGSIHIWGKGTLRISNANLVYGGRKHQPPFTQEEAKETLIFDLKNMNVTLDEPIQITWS

Row | SMILES | pIC50 [1] | pIC50 [2] | pIC50 (Maltase-glucoamylase) | pIC50 [3]
1 | O=[N+]([O-])c1ccccc1CO[C@@H](CO)[C@H](O)C[S@@+]1C[C@@H](O)[C@H](O)[C@H]1CO | 7.38 | 6.89 | 6.82 | 6.68
2 | OC[C@@H]1[C@@H](O)[C@H](O)C[S+]1C[C@@H](O)[C@@H](O)CO (some centres undefined) | 5.89 | 5.10 | 5.05 | 6.52
3 | CC(C)(C)CO[C@@H](CO)[C@H](O)C[S+]1C[C@@H](O)[C@H](O)[C@H]1CO (some centres undefined) | 7.05 | 6.52 | 6.33 | 6.55
4 | CCCCCCCCCCCCCO[C@@H](CO)[C@H](O)C[S+]1C[C@@H](O)[C@H](O)[C@H]1CO (some centres undefined) | 5.89 | 5.98 | 5.96 | 6.02
5 | CCCCCO[C@@H](CO)[C@H](O)C[S+]1C[C@@H](O)[C@H](O)[C@H]1CO (some centres undefined) | 6.30 |  | 5.82 | 6.33
6 | CCO[C@@H](CO)[C@H](O)C[S+]1C[C@@H](O)[C@H](O)[C@H]1CO (some centres undefined) | 6.92 |  | 6.02 | 6.57
7 | O=S(=O)([O-])O[C@@H](CO)[C@H](O)C[S+]1C[C@@H](O)[C@H](O)[C@H]1CO (some centres undefined) | 5.80 | 5.28 |  | 5.89
8 | OCC(CO)N[C@H]1C[C@](O)(CO)[C@@H](O)[C@H](O)[C@H]1O [VOGLIBOSE] |  |  | 5.89 | 
9 | CO[C@@H](CO)[C@H](O)C[S+]1C[C@@H](O)[C@H](O)[C@H]1CO (some centres undefined) | 6.34 | 5.28 | 5.70 | 6.41
10 | CC(C)CO[C@@H](CO)[C@H](O)C[S+]1C[C@@H](O)[C@H](O)[C@H]1CO (some centres undefined) | 7.05 | 6.10 | 6.16 | 6.47
11 | OCCN1C[C@H](O)[C@@H](O)[C@H](O)[C@H]1CO [MIGLITOL] |  | 5.09 |  | 
12 | CCCCCCCO[C@@H](CO)[C@H](O)C[S+]1C[C@@H](O)[C@H](O)[C@H]1CO (some centres undefined) | 6.62 | 6.10 | 6.19 | 6.60
